The EC50 is the concentration that produces a half-maximal response. The IC50 is the point on the concentration scale where inhibition reaches its midpoint.

Starred links: 1 amine or outer side, 2 acyl side, 3 side chain; linkers in the order of their positions; H or OH if unused. Non-standard residues stand in square brackets, D forms with d. Residues, ends and D or L forms follow the SMILES beside them. X25 = C/N=C(/NCCCC[C@H](N[*:1])C(=O)[*:2])N(C)C; X14 = CCN(CC)C(=N)NCCCC[C@H](N[*:1])C(=O)[*:2]; X24 = N=C(NCCCC[C@H](N[*:1])C(=O)[*:2])N1CCC1; X17 = CC(C)CNC(=N)NCC[C@H](N[*:1])C(=O)[*:2]; X13 = C/N=C(\NC)NCC[C@H](N[*:1])C(=O)[*:2]; X20 = CCNC(=N)NCCCC[C@H](N[*:1])C(=O)[*:2]; X23 = CN(C)C(=N)NCC[C@H](N[*:1])C(=O)[*:2]; X7 = CCN(C)C(=N)NCC[C@H](N[*:1])C(=O)[*:2]; X10 = CNC(=N)NCCCC[C@H](N[*:1])C(=O)[*:2]; X22 = CCCNC(=N)NCC[C@H](N[*:1])C(=O)[*:2]; Arg(ω-nPr) = CCCNC(=N)NCCC[C@H](N)C(=O)O; X4 = CNC(=N)NCC[C@H](N[*:1])C(=O)[*:2]; Arg(Me) = CNC(=N)NCCC[C@H](N)C(=O)O; Agb = N=C(N)NCC[C@H](N)C(=O)O

Test [1] deals with T1, Pyroglutamylated RF-amide peptide receptor (Homo sapiens, UniProt Q96P65).
T1 sequence (Q96P65 whole entry): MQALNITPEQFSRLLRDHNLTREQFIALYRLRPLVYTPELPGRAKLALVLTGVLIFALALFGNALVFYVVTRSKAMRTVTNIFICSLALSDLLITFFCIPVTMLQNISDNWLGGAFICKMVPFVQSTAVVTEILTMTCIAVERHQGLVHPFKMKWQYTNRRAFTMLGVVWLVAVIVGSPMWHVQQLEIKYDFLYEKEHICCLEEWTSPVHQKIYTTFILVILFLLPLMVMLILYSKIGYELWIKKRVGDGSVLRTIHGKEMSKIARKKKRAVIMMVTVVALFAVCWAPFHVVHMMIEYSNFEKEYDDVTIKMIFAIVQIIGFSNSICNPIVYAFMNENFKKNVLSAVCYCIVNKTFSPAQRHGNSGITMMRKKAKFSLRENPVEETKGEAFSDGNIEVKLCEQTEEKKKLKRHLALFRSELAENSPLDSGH
Description: Agonist activity at human QRFPR expressed in CHO cells co-expressing Galpha16 assessed as increase Ca2+ mobilization after 3 mins by Fluo-4 AM-based scanning fluorometery. It is filed as functional, cell-based. In short, it runs like this:
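CHO-Gα16 cells stably expressing human QRFPR, seeded at 40,000 cells/well 24 h ahead. Loaded 1 h with 2 µM Fluo-4 AM plus 0.01% pluronic acid, washed, then 30 min in HBSS with 2.5 mM probenecid and 5 mM HEPES. Compounds added at final 10^-11 to 10^-5 M; fluorescence recorded 3 min on a scanning fluorometer. EC50 from sigmoidal variable-slope fits, ≥3 experiments in triplicate.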
For orientation: Calcium assays in cells follow changes in intracellular calcium, usually with a dye or a luminescent sensor.

Test [2] deals with T1, Pyroglutamylated RF-amide peptide receptor. Description: Antagonist activity at human QRFPR expressed in CHO cells co-expressing Galpha16 assessed as inhibition of 26RFa-induced Ca2+ mobilization preincubated for 15 mins followed by agonist addition measured after 3 mins by Fluo-4 AM-based scanning fluorometery. The test is classed as functional, cell-based. In short, it runs like this:
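CHO-Gα16-hQRFPR cells loaded 1 h with 2 µM Fluo-4 AM, then incubated 15 min with graded compound. A 10^-7 M final 26RFa pulse was given during recording. Background subtracted, baseline normalized to 100%, peak fluorescence taken per concentration. IC50 from sigmoidal variable-slope fits, ≥3 experiments in triplicate. Maximal effect at 10^-4 M expressed as % inhibition of the 26RFa (10^-7 M) response.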

`N=C(N)NCC[C@H](NC(=O)[C@H](Cc1ccccc1)NC(=O)[C@H](CO)NC(=O)[C@H](Cc1ccccc1)NC(=O)CNC(=O)CN)C(=O)N[C@@H](Cc1ccccc1)C(N)=O` (H-GGFSF[Agb]F-NH2): in test [1], the EC50 was more than 100 µM. Further, the concentration for half-maximal inhibition (IC50) in test [2] was more than 100 µM. Consider `C/N=C(\NC)NCC[C@H](NC(=O)[C@H](Cc1ccccc1)NC(=O)[C@H](CO)NC(=O)[C@H](Cc1ccccc1)NC(=O)CNC(=O)CN)C(=O)N[C@@H](Cc1ccccc1)C(N)=O` (H-GGFSF[X13]F-NH2), for which, in test [1], the half-maximal effective concentration (EC50) is more than 100 µM. The half-inhibitory concentration (IC50) in test [2] was more than 100 µM.

Take `CCCNC(=N)NCC[C@H](NC(=O)[C@H](Cc1ccccc1)NC(=O)[C@H](CO)NC(=O)[C@H](Cc1ccccc1)NC(=O)CNC(=O)CN)C(=O)N[C@@H](Cc1ccccc1)C(N)=O` (H-GGFSF[X22]F-NH2): the concentration giving a half-maximal response (EC50) in test [1] is more than 100 µM. For the same compound, in test [2], the half-inhibitory concentration (IC50) is more than 100 µM. As to `CN(C)C(=N)NCC[C@H](NC(=O)[C@H](Cc1ccccc1)NC(=O)[C@H](CO)NC(=O)[C@H](Cc1ccccc1)NC(=O)CNC(=O)CN)C(=O)N[C@@H](Cc1ccccc1)C(N)=O` (H-GGFSF[X23]F-NH2), in test [1], the EC50 is more than 100 µM. Besides, the 50% inhibitory concentration (IC50) in test [2] is more than 100 µM. For the compound `CCN(C)C(=N)NCC[C@H](NC(=O)[C@H](Cc1ccccc1)NC(=O)[C@H](CO)NC(=O)[C@H](Cc1ccccc1)NC(=O)CNC(=O)CN)C(=O)N[C@@H](Cc1ccccc1)C(N)=O` (H-GGFSF[X7]F-NH2), in test [1], the 50% effective concentration (EC50) is more than 100 µM. Moreover, in test [2], the 50% inhibitory concentration (IC50) was more than 100 µM. In the case of `CCNC(=N)NCCCC[C@H](NC(=O)[C@H](Cc1ccccc1)NC(=O)[C@H](CO)NC(=O)[C@H](Cc1ccccc1)NC(=O)CNC(=O)CN)C(=O)N[C@@H](Cc1ccccc1)C(N)=O` (H-GGFSF[X20]F-NH2), the EC50 in test [1] was more than 100 µM. Besides, in test [2], the IC50 was more than 100 µM.

Take `CC(C)CNC(=N)NCC[C@H](NC(=O)[C@H](Cc1ccccc1)NC(=O)[C@H](CO)NC(=O)[C@H](Cc1ccccc1)NC(=O)CNC(=O)CN)C(=O)N[C@@H](Cc1ccccc1)C(N)=O` (H-GGFSF[X17]F-NH2): the EC50 in test [1] was more than 100 µM. In test [2], the IC50 is more than 100 µM. Turning to `CNC(=N)NCCC[C@H](NC(=O)[C@H](Cc1ccccc1)NC(=O)[C@H](CO)NC(=O)[C@H](Cc1ccccc1)NC(=O)CNC(=O)CNC(=O)[C@H](CCCCN)NC(=O)[C@H](CCCCN)NC(=O)[C@H](CCCNC(=N)N)NC(=O)[C@H](CO)NC(=O)[C@H](Cc1ccc(O)cc1)NC(=O)CNC(=O)[C@H](CC(N)=O)NC(=O)[C@H](CC(C)C)NC(=O)[C@H](CCC(=O)O)NC(=O)[C@H](CCC(=O)O)NC(=O)[C@H](C)NC(=O)[C@H](CC(C)C)NC(=O)[C@H](CC(N)=O)NC(=O)CNC(=O)[C@H](CC(C)C)NC(=O)[C@@H]1CCCN1C(=O)CNC(=O)[C@H](CO)NC(=O)[C@@H](N)[C@@H](C)O)C(=O)N[C@@H](Cc1ccccc1)C(N)=O` (H-TSGPLGNLAEELNGYSRKKGGFSF[Arg(Me)]F-NH2), the EC50 in test [1] turned out to be 0.0069 µM.

Take `CNC(=N)NCCCC[C@H](NC(=O)[C@H](Cc1ccccc1)NC(=O)[C@H](CO)NC(=O)[C@H](Cc1ccccc1)NC(=O)CNC(=O)CN)C(=O)N[C@@H](Cc1ccccc1)C(N)=O` (H-GGFSF[X10]F-NH2): in test [1], the EC50 is more than 100 µM. Also, the 50% inhibitory concentration (IC50) in test [2] is more than 100 µM. As for `CCN(CC)C(=N)NCCCC[C@H](NC(=O)[C@H](Cc1ccccc1)NC(=O)[C@H](CO)NC(=O)[C@H](Cc1ccccc1)NC(=O)CNC(=O)CN)C(=O)N[C@@H](Cc1ccccc1)C(N)=O` (H-GGFSF[X14]F-NH2), the EC50 in test [1] was more than 100 µM. The half-maximal inhibitory concentration (IC50) in test [2] was more than 100 µM. As to H-GGFSFRF-NH2, the half-maximal effective concentration (EC50) in test [1] came to 1.64 µM. Still for that read-out and setting: the result for `CCCNC(=N)NCCC[C@H](NC(=O)[C@H](Cc1ccccc1)NC(=O)[C@H](CO)NC(=O)[C@H](Cc1ccccc1)NC(=O)CNC(=O)CN)C(=O)N[C@@H](Cc1ccccc1)C(N)=O` (H-GGFSF[Arg(ω-nPr)]F-NH2) reads 1.4 µM. Take `C/N=C(/NCCCC[C@H](NC(=O)[C@H](Cc1ccccc1)NC(=O)[C@H](CO)NC(=O)[C@H](Cc1ccccc1)NC(=O)CNC(=O)CN)C(=O)N[C@@H](Cc1ccccc1)C(N)=O)N(C)C` (H-GGFSF[X25]F-NH2): the EC50 in test [1] was more than 100 µM. In addition, in test [2], the IC50 is more than 100 µM.

With `N=C(NCCCC[C@H](NC(=O)[C@H](Cc1ccccc1)NC(=O)[C@H](CO)NC(=O)[C@H](Cc1ccccc1)NC(=O)CNC(=O)CN)C(=O)N[C@@H](Cc1ccccc1)C(N)=O)N1CCC1` (H-GGFSF[X24]F-NH2), in test [1], the concentration giving a half-maximal response (EC50) is more than 100 µM. For the same compound, the concentration for half-maximal inhibition (IC50) in test [2] was more than 100 µM.

Take `CNC(=N)NCC[C@H](NC(=O)[C@H](Cc1ccccc1)NC(=O)[C@H](CO)NC(=O)[C@H](Cc1ccccc1)NC(=O)CNC(=O)CN)C(=O)N[C@@H](Cc1ccccc1)C(N)=O` (H-GGFSF[X4]F-NH2): the EC50 in test [1] is more than 100 µM. Further, the IC50 in test [2] was more than 100 µM.

For the origin of these results see ChEMBL document CHEMBL4270668, “Design, Synthesis, Molecular Dynamics Simulation, and Functional Evaluation of a Novel Series of 26RFa Peptide Analogues Containing a Mono- or Polyalkyl Guanidino Arginine Derivative” (J Med Chem, 2018).
